Results published in ChEMBL document CHEMBL4393723, “Caffeic acid phenethyl ester (CAPE)-derivatives act as selective inhibitors of acetylcholinesterase” (Eur J Med Chem, 2019).
pEC50, pKi: −log10 of the molar value.

Experiments:
A2780 = test: Cytotoxicity against human A2780 cells measured after 96 hrs by SRB assay; type: cell-based; conditions: for Activity: human, a2780, 96 h; for pEC50: Homo sapiens, A2780, 96 h
Outline: (§1)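 Cells seeded on day 0 and exposed from 24 h to at least six concentrations (1, 3, 7, 12, 20, 30 µM), with final DMSO/DMF at most 0.5%. After 96 h treatment, fixed in 10% TCA for 24 h at 4 °C and stained about 20 min with 0.4% SRB in 1% acetic acid. Bound dye dissolved in 10 mM Tris base, read at 570 nm. EC50 from 4-parameter Hill fit (top 100, bottom 0), three independent experiments in triplicate.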

HT-29 = test: Cytotoxicity against human HT-29 cells measured after 96 hrs by SRB assay; type: cell-based; conditions: for Activity: human, ht-29, 96 h; for pEC50: Homo sapiens, HT-29, 96 h; outline: as §1
SW-1736 = test: Cytotoxicity against human SW1736 cells measured after 96 hrs by SRB assay; type: cell-based; conditions: for Activity: human, sw-1736, 96 h; for pEC50: Homo sapiens, SW-1736, 96 h; outline: as §1
MCF7 = test: Cytotoxicity against human MCF7 cells measured after 96 hrs by SRB assay; type: cell-based; conditions: for Activity: human, mcf7, 96 h; for pEC50: Homo sapiens, MCF7, 96 h; outline: as §1
NIH3T3 = test: Cytotoxicity against mouse NIH/3T3 cells measured after 96 hrs by SRB assay; type: cell-based; conditions: for Activity: mouse, nih3t3, 96 h; for pEC50: Mus musculus, NIH3T3, 96 h; outline: as §1
FaDu = test: Cytotoxicity against human FADU cells measured after 96 hrs by SRB assay; type: cell-based; conditions: for Activity: human, fadu; for pEC50: Homo sapiens, FaDu; outline: as §1
Acetylcholinesterase [1] = target: T1, Acetylcholinesterase (Electrophorus electricus, UniProt O42275); test: Mixed inhibition of electric eel AChE using acetylcholine iodide as substrate preincubated for 20 mins followed by substrate addition and measured every minute for 30 mins by Lineweaver-Burk plot analysis
Acetylcholinesterase [2] = target: T1, Acetylcholinesterase; test: Mixed inhibition of electric eel AChE using butyrylcholine iodide as substrate preincubated for 20 mins followed by substrate addition and measured every minute for 30 mins Dixon/Cornish-Bowden plot analysis
[3] = Solubility of the compound; type: physicochemical

T1 sequence (O42275 whole entry): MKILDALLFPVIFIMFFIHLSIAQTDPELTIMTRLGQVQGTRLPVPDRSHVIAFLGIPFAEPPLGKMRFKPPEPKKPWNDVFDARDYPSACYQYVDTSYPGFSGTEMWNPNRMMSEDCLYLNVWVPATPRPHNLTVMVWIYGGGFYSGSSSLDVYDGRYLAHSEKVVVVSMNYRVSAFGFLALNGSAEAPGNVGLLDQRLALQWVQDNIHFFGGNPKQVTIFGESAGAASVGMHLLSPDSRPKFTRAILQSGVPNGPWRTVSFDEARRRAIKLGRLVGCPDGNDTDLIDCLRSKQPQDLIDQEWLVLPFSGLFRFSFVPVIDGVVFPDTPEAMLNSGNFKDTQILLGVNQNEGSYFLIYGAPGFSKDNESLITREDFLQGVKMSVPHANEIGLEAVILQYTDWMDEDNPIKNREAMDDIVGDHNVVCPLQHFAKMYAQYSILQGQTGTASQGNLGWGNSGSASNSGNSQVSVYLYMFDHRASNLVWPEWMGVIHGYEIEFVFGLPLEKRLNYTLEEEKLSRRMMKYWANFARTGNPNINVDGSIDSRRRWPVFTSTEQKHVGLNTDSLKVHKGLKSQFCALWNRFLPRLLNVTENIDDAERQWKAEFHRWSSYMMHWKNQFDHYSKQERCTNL

In the case of `O=C(/C=C/c1ccc(OCc2ccccc2)c(OCc2ccccc2)c1)OCCc1ccc(OC(=O)/C=C/c2ccc(OCc3ccccc3)c(OCc3ccccc3)c2)c(OC(=O)/C=C/c2ccc(OCc3ccccc3)c(OCc3ccccc3)c2)c1`, the Activity (A2780) was “Non-Toxic”, the Activity (HT-29) was “Non-Toxic” and the Activity (SW-1736) was “Non-Toxic”. The Activity (MCF7) was “Non-Toxic”, the Activity (NIH3T3) was “Non-Toxic” and the Activity (FaDu) was “Non-Toxic”. For the same compound, the pKi (Acetylcholinesterase [1]) was 6.14 and the pKi (Acetylcholinesterase [2]) was 5.74.
For `COc1cc(/C=C/C(=O)OCCc2ccccc2)cc(OC)c1OCCc1ccccc1`, the Activity (A2780) was “Non-Toxic”, the Activity (HT-29) was “Non-Toxic” and the Activity (SW-1736) was “Non-Toxic”. For the same compound, the Activity (MCF7) was “Non-Toxic”, the Activity (NIH3T3) was “Non-Toxic” and the Activity (FaDu) was “Non-Toxic”. It also gave a pKi (Acetylcholinesterase [1]) of 5.71 and a pKi (Acetylcholinesterase [2]) of 5.61.
With `O=C(/C=C/c1cccc(Br)c1)OCCc1ccccc1` the pKi (Acetylcholinesterase [1]) was 5.05 and the pKi (Acetylcholinesterase [2]) was 4.51.
Compound `COc1ccc(/C=C/C(=O)OCCc2ccccc2)cc1OC` has a pEC50 (A2780) of 4.77, a pEC50 (HT-29) of 4.78 and a pEC50 (SW-1736) of 4.78. The pEC50 (MCF7) was 4.79, the pEC50 (NIH3T3) was 4.75 and the pEC50 (FaDu) was 4.76.
In the case of `O=C(/C=C/c1ccc(OCc2ccccc2)c(OCc2ccccc2)c1)OCCc1ccc(OC(=O)/C=C/c2ccc(OCc3ccccc3)c(OCc3ccccc3)c2)cc1`, the solubility [3] was “Insoluble”.
With `O=C(/C=C/c1ccc(OCc2ccccc2)c(OCc2ccccc2)c1)OCCc1ccccc1OC(=O)/C=C/c1ccc(OCc2ccccc2)c(OCc2ccccc2)c1` the solubility [3] was “Insoluble”.
`O=C(/C=C/c1ccc(O)c(O)c1)OCCc1ccccc1` [CAFFEIC ACID PHENETHYL ESTER] showed a pEC50 (A2780) of 5.46, a pEC50 (HT-29) of less than 4.52 and a pEC50 (SW-1736) of 5.33. For the same compound, the pEC50 (MCF7) was 4.92, the pEC50 (NIH3T3) was 4.67 and the pEC50 (FaDu) was 4.92.
With `O=C(/C=C/c1ccc(OCc2ccccc2)c(OCc2ccccc2)c1)OCCc1cccc(OC(=O)/C=C/c2ccc(OCc3ccccc3)c(OCc3ccccc3)c2)c1` the solubility [3] was “Insoluble”.
Compound `O=C(/C=C/c1cccc(Cl)c1)OCCc1ccccc1` has a pKi (Acetylcholinesterase [1]) of 4.85 and a pKi (Acetylcholinesterase [2]) of 4.25.
`O=C(/C=C/c1ccc(OCc2ccccc2)c(OCc2ccccc2)c1)OCCc1ccccc1O` showed a pKi (Acetylcholinesterase [1]) of 5.07 and a pKi (Acetylcholinesterase [2]) of 4.92.
`COc1ccc(/C=C/C(=O)OCCc2ccccc2)c(OC)c1` gave a pKi (Acetylcholinesterase [1]) of 4.92 and a pKi (Acetylcholinesterase [2]) of 4.46.
